ChEMBL document CHEMBL1147249, “Sunpollenol and five other rearranged 3,4-seco-tirucallane-type triterpenoids from sunflower pollen and their inhibitory effects on Epstein-Barr virus activation” (J Nat Prod, 2003)

What was measured:
Assay type in all cases: cell-based
Raji [1] = test: Inhibition of 12-O-tetradecanoylphorbol-13-acetate-induced EBV-early antigen activation in human Raji cells assessed as early antigen induction at 10 molar ratio after 48 hrs by conventional indirect immunofluorescence technique relative to TPA; design: scale not given: the % may be the effect or the level left; conditions: human gammaherpesvirus 4
How it was run: (§1)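 Raji cells (1 × 10^6 cells/mL, RPMI-1640 with 10% FBS) were induced with 4 mM n-butyric acid plus […] TPA (20 ng/mL in DMSO). Test compound (32, 16, 3.2, 0.32 nmol in 1 mL) was present for 48 h at 37 °C. EA-positive cells were stained with NPC patient sera and detected by indirect immunofluorescence, at least 500 cells per assay, three repeats. Results are given as percent of butyrate+TPA control.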

Raji [2] = test: Inhibition of 12-O-tetradecanoylphorbol-13-acetate-induced EBV-early antigen activation in human Raji cells assessed as early antigen induction at 1000 molar ratio after 48 hrs by conventional indirect immunofluorescence technique relative to TPA; design: scale not given: the % may be the effect or the level left; conditions: human gammaherpesvirus 4; how it was run: as §1
Raji [3] = test: Inhibition of 12-O-tetradecanoylphorbol-13-acetate-induced EBV-early antigen activation in human Raji cells assessed as early antigen induction at 500 molar ratio after 48 hrs by conventional indirect immunofluorescence technique relative to TPA; design: scale not given: the % may be the effect or the level left; conditions: human gammaherpesvirus 4; how it was run: as §1
Raji [4] = test: Inhibition of 12-O-tetradecanoylphorbol-13-acetate-induced EBV-early antigen activation in human Raji cells assessed as early antigen induction at 100 molar ratio after 48 hrs by conventional indirect immunofluorescence technique relative to TPA; design: scale not given: the % may be the effect or the level left; conditions: human gammaherpesvirus 4; how it was run: as §1
[5] = Cytotoxicity against human Raji cells assessed as cell viability at 1000 molar ratio after 48 hrs by trypan blue staining method; conditions: read-out: Activity
How it was run: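 Raji cells (EBV genome-carrying, nonproducer) at 1 × 10^6 cells/mL in RPMI-1640 with 10% FBS were exposed to 4 mM n-butyric acid, […] TPA and test compound at 37 °C in a CO2 incubator. Viability was scored by Trypan Blue staining and given as percent viable Raji cells.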

| SMILES | Activity (Raji [1]) [%] | Activity (Raji [2]) [%] | Activity (Raji [3]) [%] | Activity (Raji [4]) [%] | viability at 48 h, 1000 molar ratio [5] [%] |
| --- | --- | --- | --- | --- | --- |
| C[C@@H](CC[C@H](O)C(C)(C)O)[C@@H]1CC[C@]2(C)[C@H]3CC[C@@]4(C(C)(C)O)OCCC[C@H]4[C@]3(C)CC[C@@]12C [(24S)-24,25-DIHYDROXYSUNPOLLENOL] | 94.2 | 0 | 25.3 | 73.3 | 70 |
| C[C@@H](CC[C@@H]1OC1(C)C)[C@@H]1CC[C@]2(C)[C@H]3CC[C@@]4(C(C)(C)O)OCCC[C@H]4[C@]3(C)CC[C@@]12C | 97.4 | 0 | 27.3 | 75.9 | 70 |
| CC1=C(/C=C/C(C)=C/C=C/C(C)=C/C=C/C=C(C)/C=C/C=C(C)/C=C/C2=C(C)CCCC2(C)C)C(C)(C)CCC1 | 100 | 8.6 | – | – | – |
| C[C@@H](CC[C@H]1OC1(C)C)[C@@H]1CC[C@]2(C)[C@H]3CC[C@@]4(C(C)(C)O)OCCC[C@H]4[C@]3(C)CC[C@@]12C [(24R)-24,25-EPOXYSUNPOLLENOL] | 91.8 | 0 | 26.3 | 72.6 | 60 |
| C[C@@H](C/C=C/C(C)(C)O)[C@@H]1CC[C@]2(C)[C@H]3CC[C@@]4(C(C)(C)O)OCCC[C@H]4[C@]3(C)CC[C@@]12C [(23E)-23-DEHYDRO-25-HYDROXYSUNPOLLENOL] | 90 | 0 | 22 | 70.6 | 70 |
| C[C@@H](CC[C@@H](O)C(C)(C)O)[C@@H]1CC[C@]2(C)[C@H]3CC[C@@]4(C(C)(C)O)OCCC[C@H]4[C@]3(C)CC[C@@]12C | 92.5 | 0 | 24.4 | 72.4 | 70 |
| CC(C)=CCC[C@H](C)[C@@H]1CC[C@]2(C)[C@H]3CC[C@@]4(C(C)(C)O)OCCC[C@H]4[C@]3(C)CC[C@@]12C [SUNPOLLENOL] | 96.8 | 3.1 | 30.5 | 74.3 | 70 |
